High-throughput results as filed in PubChem BioAssay.
NTR1 agonist – NTR1 (human) agonism. NTR1-U2OS beta-arrestin-GFP spot imaging, agonist mode. AID 493036. P30989. activation, % at 20 µM. 330,000 compounds, 0.17% hits;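 active = activation at or above 40% of the spot to cytoplasm intensity ratio, with at least 20 cells analyzed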
Arr AP2 block – human beta-arrestin and AP2 interaction inhibition | FITC-arrestin peptide / GST-AP2 beads, flow cytometry; AP2 beta2 appendage carries R879A mutation | inhibition, % at 10 µM | 340,000 compounds, 0.31% hits | AID 504490;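 active = inhibition above a set limit, near 3 SD of compounds lacking own fluorescence, cut at about 54% in these data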
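test system = AP2 appendage R879A on GSH beads | buffer or medium = PBS plus Tween 20 (0.05%) and BSA (0.1%) | incubation = 12 min plus 1 h, RT | detection = bead flow cytometry, FITC channel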
GRK2 inh – inhibitors of human GRK2 displacing RNA aptamer. bead flow cytometry, FAM-aptamer displacement from GRK2. inhibition of aptamer binding, % at 10 µM. 330,000 compounds, 0.59% hits. AID 488847;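 active = inhibition of aptamer binding above 40%, roughly 3 SD of noise, on plates passing a quality check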;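 note: median bead fluorescence of bound FAM aptamer so fluorescent compounds give negative values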
Target sequence (P25098 whole entry, looked up): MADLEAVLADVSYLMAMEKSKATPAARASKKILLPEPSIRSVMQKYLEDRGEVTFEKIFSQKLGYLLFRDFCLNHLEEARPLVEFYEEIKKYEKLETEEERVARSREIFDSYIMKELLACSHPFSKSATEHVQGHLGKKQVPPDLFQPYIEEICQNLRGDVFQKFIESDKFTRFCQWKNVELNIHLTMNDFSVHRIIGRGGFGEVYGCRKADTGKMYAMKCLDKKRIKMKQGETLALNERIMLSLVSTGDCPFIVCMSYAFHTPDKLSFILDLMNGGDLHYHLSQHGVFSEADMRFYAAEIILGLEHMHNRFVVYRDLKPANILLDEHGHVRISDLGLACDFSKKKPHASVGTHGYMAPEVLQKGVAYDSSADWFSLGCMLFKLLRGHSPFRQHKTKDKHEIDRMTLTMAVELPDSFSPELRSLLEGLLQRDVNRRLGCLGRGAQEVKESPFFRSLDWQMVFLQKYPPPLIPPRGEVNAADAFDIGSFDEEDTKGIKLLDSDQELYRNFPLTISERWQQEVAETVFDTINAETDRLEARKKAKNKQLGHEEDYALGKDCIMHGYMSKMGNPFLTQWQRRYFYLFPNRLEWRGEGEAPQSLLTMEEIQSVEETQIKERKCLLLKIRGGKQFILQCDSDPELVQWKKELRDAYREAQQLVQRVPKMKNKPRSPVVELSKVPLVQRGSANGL
Lipid droplet – hepatic lipid droplet formation modulation | AML12 mouse hepatocytes, oleate lipid droplets, BODIPY imaging | inhibition, % at 6.5 µM | 240,000 compounds, 0.4% hits | AID 1656;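 active = lipid droplet intensity inhibited by at least 50%, with more than 500 cells counted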
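Material – AML12 mouse liver cells · Also added – oleate loading, 100 µM · Compound dosing – 6.5 µM single-point dosing · Times – overnight treatment with compound plus oleate · Measured by – fluorescence imaging, 20x objective, two fields per well · Read-out – percent inhibition of filter-corrected integrated lipid droplet intensity per well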
TAG inh – triacylglycerol accumulation inhibition; inhibition, % at 12.5 µM; 230,000 compounds, 0.66% hits; H9c2 cells, Nile Red lipid (TAG) fluorescence; cells loaded with 200 µM oleic acid;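 active = pattern-corrected inhibition of lipid staining of at least 50% with the nuclear-stain viability signal not falling by more than 50%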
B2AR ag – activates human beta-2 adrenergic receptor causing internalization; AID 504454; response, % (test concentration not listed); P07550; Am2.2-beta2AR cells, FAP receptor internalization, flow cytometry; 340,000 compounds, 0.43% hits;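 active = response above a set limit, near 3 SD of response in nonfluorescent compounds, cut at about 42% in these data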
GRK2 inh confirm – human GRK2 inhibition confirmation, cherry pick 1 | shares compounds with GRK2 inh | bead-bound GRK2, FAM-aptamer displacement, flow cytometry | aptamer displacement, % at 10 µM | 2,000 compounds, 4% hits;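 active = aptamer displacement above 40%, near three times the noise of non-fluorescent compounds, on plates passing quality checks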;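 note: negative values mostly reflect intrinsic compound fluorescence rather than true enhancement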
FAM quench CP1 – counter-screen for GRK2 aptamer inhibitors: fluorescent aptamer quenchers. fluorescence response (% of DMSO), % at 10 µM. shares compounds with GRK2 inh. 2,000 tested, under 10 active. Carboxyfluorescein RNA aptamer on beads, flow cytometry quenching; active compounds read low;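 active = compounds that quench the bead-bound fluorescent RNA probe, cutting fluorescence to under half of the solvent control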;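 note: counterscreen run without GRK2 so only probe quenching by compound is measured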
GRK2 CP2 – human GRK2 inhibition confirmation, cherry pick 2; shares compounds with GRK2 inh; bead-bound GRK2, FAM-aptamer displacement, flow cytometry; inhibition of aptamer binding, % at 10 µM; 360 tested, under 10 active;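 active = inhibition of aptamer binding above 40%, about triple the noise seen with nonglowing compounds, on plates passing quality control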;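 note: negative values mostly come from compounds that fluoresce themselves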
FAM quench CP2 – counter-screen for GRK2 binding hits: quenchers of fluorescent RNA aptamer; shares compounds with GRK2 inh; carboxyfluorescein RNA aptamer beads, flow cytometry quenching; active compounds read low; fluorescence response vs DMSO, % at 10 µM; 360 tested, under 10 active; AID 588494;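 active = response vs DMSO under 50%, meaning signal dropped by over half, treated as fluorescence quencher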;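 note: labelled aptamer on streptavidin beads without GRK2 as a quench counter-screen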
Of the large screens only hits and unclear results are named; the others gave an inactive call (follow-up assays come after a bar, where shown). Most compounds without a hit are left out; they make up all but 2% or so of the library.

C/C=C(/C)C(=O)OC1c2c(ccc3ccc(=O)oc23)OC(C)(C)C1OC(=O)/C(C)=C\C (configuration not stated)	GRK2 inh 70.0 (no result: TAG inh) | GRK2 inh confirm inactive | FAM quench CP1 inactive
Cn1c(Oc2ccccc2)c(C=O)c2ccccc21	GRK2 inh 53.0 (no result: Lipid droplet) | GRK2 inh confirm inactive | FAM quench CP1 inactive
Cc1ccc(Nc2nc(N3CCOCC3)nc(N3CCOCC3)n2)cc1	none (no result: Lipid droplet, TAG inh)
O=c1[nH]c(CSc2nc3ccccc3s2)nc2ccccc12	none
CCOC(=O)C(NC(C)=O)C(=O)Nc1ccc(C)cc1C (configuration not stated)	GRK2 inh 50.0 | GRK2 inh confirm inactive | FAM quench CP1 inactive
CNC(=O)c1c(O)c2cccc3c2n(c1=O)CC3	none (no result: Lipid droplet)
Cc1[nH][nH]c(=O)c1C(c1ccc(-c2cccc(C(=O)O)c2)o1)c1c(C)[nH][nH]c1=O	GRK2 inh 42 | GRK2 CP2 inactive | FAM quench CP2 inactive
Cn1cnc(Sc2ncnc3nc[nH]c23)c1[N+](=O)[O-]	GRK2 inh 96 | GRK2 inh confirm inactive | FAM quench CP1 inactive
CCN1C(=O)/C(=C2/C=Cc3ccccc3N2C)OC1=S	none
NC(=O)C(=O)N/N=C/c1c(F)c(F)c(F)c(F)c1F	none
COc1ccccc1N1CCN(CC(=O)Nc2cc(F)ccc2C)CC1	none
COc1ccccc1CCNS(=O)(=O)c1cc2c3c(c1)CCN3C(=O)CC2	none (no result: Lipid droplet)
Cc1nnc(SCc2ccc(CC(=O)O)cc2)o1	GRK2 inh 54.0 (no result: Lipid droplet) | GRK2 inh confirm inactive | FAM quench CP1 inactive
NS(=O)(=O)c1ccc(NC(=O)CCC(=O)O)cc1	none (no result: NTR1 agonist, Arr AP2 block, GRK2 inh, Lipid droplet, B2AR ag)
CCOCCn1c(CN2CCCCC2C)nc2c1c(=O)n(C)c(=O)n2C (configuration not stated)	none
CCOc1ccc(CNC(=S)N/N=C\c2ccc([N+](=O)[O-])cc2)cc1	GRK2 inh 64 | GRK2 inh confirm inactive | FAM quench CP1 inactive
CCn1c(SCC(=O)NNC(=O)c2ccc(OC)cc2)nnc1-c1ccco1	none (no result: TAG inh)
O=C(CSc1nnc(CNc2ccc(F)cc2)n1CC1CCCO1)N1CCOCC1 (configuration not stated)	none (no result: GRK2 inh, TAG inh)
c1ccc2sc(N3CN(CCN4CCOCC4)CN(c4nc5ccccc5s4)C3)nc2c1	none (no result: Lipid droplet) | GRK2 inh confirm inactive | FAM quench CP1 inactive
CCOC(=O)CSc1nnc(CNc2cccc(Cl)c2)n1-c1ccccc1	none
CN(C)c1ccc(S(=O)(=O)N2CCCCC2)cc1NC(=O)CN1C(=O)NC(C)(c2ccccc2)C1=O (configuration not stated)	none (no result: Lipid droplet)
O=C(NCc1ccc(F)cc1)C1CCCN(S(=O)(=O)c2ccc(-n3cnnn3)cc2)C1 (configuration not stated)	none (no result: TAG inh) | GRK2 inh confirm inactive | FAM quench CP1 inactive
CCNc1nc(NCC)n2c(SCC(=O)Nc3cc(OC)ccc3OC)nnc2n1	none (no result: Lipid droplet) | GRK2 CP2 inactive | FAM quench CP2 inactive
COc1cccc(NC(=O)CSc2nc3c(sc4ccccc43)c(=O)n2CCN(C)C)c1	none
CC(OC(=O)c1ccc(O)cc1)C(=O)Nc1cc(C(F)(F)F)ccc1Cl (configuration not stated)	none
CCOc1cc(N2CCOCC2)c(OCC)cc1NC(=O)c1cc(S(=O)(=O)N2CCOCC2)ccc1C	none (no result: Lipid droplet) | GRK2 inh confirm inactive | FAM quench CP1 inactive
COc1ccc(C(CC(=O)N2CCOCC2)c2c(OC)cc(OC)c3c(-c4ccccc4)cc(=O)oc23)cc1 (configuration not stated)	GRK2 inh 48 | GRK2 inh confirm inactive | FAM quench CP1 inactive
Cc1ccc(C(=O)Nc2cccc(C(F)(F)F)c2)cc1Nc1cnccn1	none
Cc1ccc(OC(C)C(=O)N(C)c2ccccc2)c([N+](=O)[O-])n1 (configuration not stated)	none (no result: Lipid droplet)
Nc1c(C(=O)c2ccc(Cl)cc2)sc2c1c(=O)[nH]c(=O)n2-c1ccccc1	GRK2 inh 100 (no result: TAG inh) | GRK2 CP2 inactive | FAM quench CP2 inactive
CC(Oc1ccc([N+](=O)[O-])cc1Cl)C(=O)Nc1ccc(C(N)=O)cc1 (configuration not stated)	GRK2 inh 95.0 (no result: TAG inh) | GRK2 inh confirm inactive | FAM quench CP1 inactive
CCOC(=O)c1cccc(NC(=O)c2ccc(-n3cnnn3)cc2)c1	none (no result: Lipid droplet) | GRK2 inh confirm inactive | FAM quench CP1 inactive
Cc1ccc(-c2ccc(=O)n(CC(=O)NCC3COCCO3)n2)cc1 (configuration not stated)	none (no result: TAG inh)
O=C1CN(C(=S)NC(=O)c2ccccc2[N+](=O)[O-])CCN1	none (no result: TAG inh)
COc1ccc(S(=O)(=O)N(C)Cc2ccc3c(c2)OCCO3)cc1	GRK2 inh 42.0 (no result: Lipid droplet) | GRK2 inh confirm inactive | FAM quench CP1 inactive
CC(C)C(=O)c1c(C(C)C)nn2ccccc12	none (no result: Lipid droplet) | GRK2 inh confirm inactive | FAM quench CP1 inactive
O=C(NC1=NCCS1)C1CCN(S(=O)(=O)c2cc([N+](=O)[O-])ccc2Cl)CC1	none (no result: Lipid droplet) | GRK2 inh confirm inactive | FAM quench CP1 inactive
Cc1ccc(NC(=O)C/C(N)=N/OC(=O)Nc2cccc(Cl)c2)cc1	none (no result: Lipid droplet)
Cc1cc(CNCc2cn(C)nc2-c2ccc(Oc3ccccc3)cc2)on1	GRK2 inh 100.0 | GRK2 inh confirm inactive | FAM quench CP1 inactive
COC(=O)c1ccc(C2c3[nH]c4ccccc4c3C[C@H]3C(=O)N(C4CCN(Cc5ccccc5)CC4)CC(=O)N23)cc1 (some centres not stated)	none (no result: TAG inh)
COc1ccc(-c2c(NC(=O)CC(C)C)n(C)c3ccccc3c2=O)cc1OC	GRK2 inh 87.0 (no result: Lipid droplet, TAG inh) | GRK2 inh confirm inactive | FAM quench CP1 inactive
COc1cc(OC)c(C2=NOC(C(=O)O)C2)cc1Cl (configuration not stated)	none (no result: TAG inh) | GRK2 CP2 inactive | FAM quench CP2 inactive
CN(CC(=O)NCCc1ccc(S(N)(=O)=O)cc1)S(=O)(=O)c1ccc(Br)s1	GRK2 inh 90 (no result: TAG inh) | GRK2 inh confirm inactive | FAM quench CP1 inactive
O=C(NC1=NCCS1)C1CCN(S(=O)(=O)c2ccc(Cl)cc2)CC1	none (no result: Lipid droplet)
